Laboratory results published in publication PMC6851657 (Clinical Pharmacology and Therapeutics, 2019).
Like-named read-outs stand apart in the source and are kept apart here.

Assays:
CYP2C9 = CYP2C9 (Homo sapiens, UniProt P11712); assay type: in vitro ADME
In short: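 Genotype-specific hepatic intrinsic clearance (CLint,h) was back-calculated from population PK total plasma clearance for each CYP2C9 genotype (*1/*1, *1/*2, *1/*3, *2/*2, *2/*3, *3/*3). Clearance was assumed to be entirely CYP-mediated hepatic metabolism, with purely passive hepatocyte uptake. CLint,h was split across CYP2C9, 3A4, 2B6, 2C8 and 2C19 by in vitro phenotyping fm. fu(mic) was set to 1. Values served as SimCYP PBPK inputs.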

[1] = observed, ref Novartis data on file, cited from earlier work; for AUCinf / Cmax / t1/2: GM (CV%; range)
CYP3A4 = CYP3A4 (Homo sapiens, UniProt P08684); settings: in vitro phenotyping, normalized to 100%; cited from earlier work
Sequence of CYP3A4 (P08684 whole entry): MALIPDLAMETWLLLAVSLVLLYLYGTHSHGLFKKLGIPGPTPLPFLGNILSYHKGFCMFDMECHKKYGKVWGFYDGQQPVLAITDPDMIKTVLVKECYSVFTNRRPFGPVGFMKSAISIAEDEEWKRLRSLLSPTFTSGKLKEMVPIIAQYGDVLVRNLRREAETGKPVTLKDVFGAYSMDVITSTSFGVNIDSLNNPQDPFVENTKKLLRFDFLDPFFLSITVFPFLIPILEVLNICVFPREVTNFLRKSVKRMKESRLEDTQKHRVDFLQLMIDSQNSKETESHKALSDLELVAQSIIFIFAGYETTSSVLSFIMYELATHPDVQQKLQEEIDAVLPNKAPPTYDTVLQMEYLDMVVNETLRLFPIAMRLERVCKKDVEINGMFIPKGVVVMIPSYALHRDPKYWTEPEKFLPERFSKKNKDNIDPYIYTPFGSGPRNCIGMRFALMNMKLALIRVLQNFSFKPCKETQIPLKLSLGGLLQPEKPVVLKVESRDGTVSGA

[2] = cited from earlier work; for AUC decrease: coadministration of itraconazole
[3] = coadministration of rifampin, CYP2C9*1/*1
[4] = coadministration with fluconazole, CYP2C9*1/*1

Sequence of CYP2C9 (P11712 whole entry): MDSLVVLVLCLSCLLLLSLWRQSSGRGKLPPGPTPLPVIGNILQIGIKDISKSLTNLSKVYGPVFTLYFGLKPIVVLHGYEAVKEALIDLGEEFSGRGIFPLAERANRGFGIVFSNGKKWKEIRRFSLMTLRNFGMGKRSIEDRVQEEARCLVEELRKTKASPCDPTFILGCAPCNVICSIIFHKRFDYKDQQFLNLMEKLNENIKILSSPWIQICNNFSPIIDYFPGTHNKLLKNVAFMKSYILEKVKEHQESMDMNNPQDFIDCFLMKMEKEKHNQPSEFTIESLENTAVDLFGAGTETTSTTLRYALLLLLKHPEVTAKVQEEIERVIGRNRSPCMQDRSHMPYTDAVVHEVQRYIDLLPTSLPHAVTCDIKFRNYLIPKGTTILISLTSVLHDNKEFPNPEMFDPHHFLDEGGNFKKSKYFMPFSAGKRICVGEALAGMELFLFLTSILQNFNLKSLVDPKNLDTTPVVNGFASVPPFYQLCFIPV

Compound: CCc1cc(/C(C)=N/OCc2ccc(C3CCCCC3)c(C(F)(F)F)c2)ccc1CN1CC(C(=O)O)C1 [siponimod]
- fmCYP2C9 (CYP2C9; CYP2C9*1/*1): 0.804
- fmCYP2C9 (CYP2C9; CYP2C9*1/*2): 0.788
- fmCYP2C9 (CYP2C9; CYP2C9*1/*3): 0.678
- fmCYP2C9 (CYP2C9; CYP2C9*2/*2): 0.727
- fmCYP2C9 (CYP2C9; CYP2C9*2/*3): 0.616
- AUCinf ([1]; 0.25 mg i.v. single dose): 80.1 (25.6; 47.7–125) ng·hour/mL
- Cmax ([1]; 0.25 mg i.v. single dose): 3.22 (19; 1.88–3.81) ng/mL
- t1/2 ([1]; 0.25 mg i.v. single dose): 27.4 (22.5; 20.1–47.7) h
- Tmax ([1]; 0.25 mg i.v. single dose, median (range)): 2.92 (2.92–2.92) h
- AUCinf ([1]; 0.25 mg p.o. single dose): 67.4 (26; 39.8–105) ng·hour/mL
- Cmax ([1]; 0.25 mg p.o. single dose): 1.71 (24; 0.920–2.30) ng/mL
- t1/2 ([1]; 0.25 mg p.o. single dose): 26.7 (22; 17.2–43.8) h
- contribution of CYP3A4 to metabolism (CYP3A4): 18.5%
- AUC decrease ([2]; CYP2C9*1/*2): 9–10%
- AUC decrease ([2]; CYP2C9*1/*3): 24%
- AUC reduction [2, 3]: 57%
- Cmax reduction [2, 3]: 45%
- AUC increase [2, 4]: increased approximately two fold
- Cmax increase [2, 4]: ~ 10%
